This note sets out measurements from ChEMBL document CHEMBL1142276, “Synthesis, cannabinoid receptor affinity, and molecular modeling studies of substituted 1-aryl-5-(1H-pyrrol-1-yl)-1H-pyrazole-3-carboxamides” (J Med Chem, 2008).

The structures appear in SMILES notation. The source made the active and inactive calls. The rule behind the calls is not given here.

Test [1] deals with Cannabinoid receptor 2 (Homo sapiens, UniProt P34972). Description: Displacement of [3H]CP-55940 from human recombinant CB2 receptor expressed in HEK cells. The format is cell-based, HEK293. Summed up:
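Membranes came from HEK cells transfected with human CB2. IC50 values were converted to Ki by Cheng-Prusoff. Values are means of at least three experiments, each in duplicate.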
(In general: In a radioligand displacement assay an active substance lowers the binding of a labelled ligand.)

The species entered for test [2] is Homo sapiens. Description: Ratio of Ki for human recombinant CB2 receptor to human recombinant CB1 receptor.
Test [3] addresses Cannabinoid receptor 1 (Homo sapiens, UniProt P21554). Nature of the test: biochemical. It is filed as cell-based, HEK293.
Test [4] concerns the target Cannabinoid receptor 1 (Mus musculus, UniProt P47746). Description: Activity at mouse CB1 receptor in mouse N18TG2 cells assessed as forskolin-induced cAMP formation. The format is functional, cell-based. Summed up: (§1)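 Intact confluent mouse N18TG2 neuroblastoma cells were stimulated for 10 min at 37 °C with 1 µM forskolin in serum-free DMEM with 20 mM HEPES, 0.1 mg/mL BSA and 0.1 mM IBMX. Compounds were given at various concentrations, with vehicle 0.1% methanol. Cells were then extracted with ethanol and cAMP was measured by kit.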
Background: cAMP levels reflect the balance of adenylyl cyclase and phosphodiesterase activity.

For test [5], the target named is Cannabinoid receptor 1 (Mus musculus) (UniProt P47746). Description: Activity at mouse CB1 receptor in mouse N18TG2 cells assessed as inhibition of forskolin-induced cAMP formation at 200 to 300 nM. The format is functional, cell-based. In a few lines:
as §1

The target is the same in test [6]. Nature of the test: Antagonist activity at mouse CB1 receptor in mouse N18TG2 cells assessed as forskolin-induced cAMP formation in presence of WIN-55212-2. The format is functional, cell-based. In a few lines:
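Intact confluent N18TG2 cells were exposed to compound with or without the CB1 agonist WIN55,212-2 at 100 nM, in the presence and absence of 1 µM forskolin. Incubation was 10 min at 37 °C in serum-free DMEM with HEPES, BSA and IBMX, vehicle 0.1% methanol. cAMP in ethanol extracts was quantified by kit.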

For orientation: Ki means a measure of affinity in units of concentration, obtained from inhibition or displacement. By IC50 is commonly meant the concentration that gives 50% inhibition. In general, EC50 refers to the concentration that produces a half-maximal response.

Cannabinoid receptor 1 (Mus musculus, UniProt P47746), sequence (P47746 whole entry): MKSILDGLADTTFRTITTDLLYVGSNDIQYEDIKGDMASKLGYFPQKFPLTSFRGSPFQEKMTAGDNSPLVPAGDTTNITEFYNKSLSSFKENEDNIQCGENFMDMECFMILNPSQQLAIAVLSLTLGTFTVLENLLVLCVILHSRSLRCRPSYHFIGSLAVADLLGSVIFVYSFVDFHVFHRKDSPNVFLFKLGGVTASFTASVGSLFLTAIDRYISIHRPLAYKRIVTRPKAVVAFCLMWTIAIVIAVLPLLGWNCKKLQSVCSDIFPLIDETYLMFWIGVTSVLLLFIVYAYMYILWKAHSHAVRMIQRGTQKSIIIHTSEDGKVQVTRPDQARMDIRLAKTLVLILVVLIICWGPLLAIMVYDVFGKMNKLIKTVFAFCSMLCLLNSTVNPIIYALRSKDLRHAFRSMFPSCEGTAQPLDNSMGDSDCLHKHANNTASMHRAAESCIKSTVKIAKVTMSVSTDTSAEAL
Cannabinoid receptor 1 (Mus musculus), sequence (P47746 whole entry): as above
Cannabinoid receptor 1 (Homo sapiens, UniProt P21554), sequence (P21554 whole entry): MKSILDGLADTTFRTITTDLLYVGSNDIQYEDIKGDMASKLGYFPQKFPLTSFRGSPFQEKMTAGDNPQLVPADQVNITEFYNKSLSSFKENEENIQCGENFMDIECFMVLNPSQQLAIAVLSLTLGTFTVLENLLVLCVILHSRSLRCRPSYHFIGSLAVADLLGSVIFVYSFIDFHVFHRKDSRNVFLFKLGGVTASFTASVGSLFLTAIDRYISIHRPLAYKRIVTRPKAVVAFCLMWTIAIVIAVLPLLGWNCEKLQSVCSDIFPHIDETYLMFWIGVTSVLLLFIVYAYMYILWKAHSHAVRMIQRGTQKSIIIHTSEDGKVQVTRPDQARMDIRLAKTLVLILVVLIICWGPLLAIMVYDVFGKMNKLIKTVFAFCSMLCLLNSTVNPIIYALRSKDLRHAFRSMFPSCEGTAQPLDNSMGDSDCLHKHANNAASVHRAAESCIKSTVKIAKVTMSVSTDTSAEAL
Cannabinoid receptor 2, sequence (P34972 whole entry): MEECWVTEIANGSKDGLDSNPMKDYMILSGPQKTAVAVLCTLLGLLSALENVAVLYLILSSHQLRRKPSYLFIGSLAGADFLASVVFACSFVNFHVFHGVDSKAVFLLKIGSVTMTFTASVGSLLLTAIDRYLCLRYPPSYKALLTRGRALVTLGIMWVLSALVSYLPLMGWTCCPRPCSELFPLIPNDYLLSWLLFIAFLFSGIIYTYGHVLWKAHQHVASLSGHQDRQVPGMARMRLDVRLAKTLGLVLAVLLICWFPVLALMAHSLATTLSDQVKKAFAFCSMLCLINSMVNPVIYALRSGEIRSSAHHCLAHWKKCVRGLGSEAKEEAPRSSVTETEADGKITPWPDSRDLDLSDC

In the case of `N#Cc1c(C(=O)NCc2ccc(Cl)c(Cl)c2)nn(-c2ccccc2)c1-n1cccc1`, the Ki in test [1] was over 3.94 µM. In addition, the IC50 in test [1] (read-out: IC50) was over 5 µM.
For `Cc1c(C(=O)NC2CCCCC2)nn(-c2c(Cl)cc(Cl)cc2Cl)c1-n1c(C)ccc1C`, the Ki in test [1] was 0.39 µM. In addition, the IC50 in test [1] (read-out: IC50) was 0.5 µM.
On to `Cc1c(C(=O)NN2CCCCC2)nn(-c2ccc(Cl)c(Cl)c2)c1-n1cccc1`, for which the Ki in test [1] is 0.02 µM. For the same molecule, the IC50 in test [1] (read-out: IC50) is 0.025 µM.
On to `Cc1c(C(=O)NC2CCCCC2)nn(-c2ccc(F)cc2F)c1-n1cccc1`, for which the Ki in test [1] amounted to 0.065 µM. Also, the IC50 in test [1] (read-out: IC50) is 0.083 µM.
For `Cc1c(C(=O)NC2CCCCC2)nn(-c2ccc(F)cc2F)c1-n1c(C)ccc1C`, in test [1], the Ki was 0.57 µM. In test [1] (read-out: IC50), the IC50 was determined as 0.72 µM.
`Cc1c(C(=O)NCc2ccc(Cl)c(Cl)c2)nn(-c2ccc(F)cc2F)c1-n1cccc1`: the Ki in test [1] worked out at 0.39 µM. Further, the IC50 in test [1] (read-out: IC50) turned out to be 0.5 µM.
For `Cc1c(C(=O)NCc2ccc(Cl)c(Cl)c2)nn(-c2c(Cl)cc(Cl)cc2Cl)c1-n1cccc1`, in that order: over 3.94 µM and over 5 µM.
With `Cc1c(C(=O)NC2CCCCC2)nn(-c2ccc(Cl)cc2Cl)c1-n1c(C)ccc1C`, the Ratio Ki in test [2] was determined as 2.07. For the same molecule, the Ki in test [1] came to 0.087 µM; in test [3] it was 0.042 µM. Besides, the figures for the IC50 in test [1] (read-out: IC50) and in test [3] were 0.11 µM and 0.074 µM, respectively.
In the case of `Cc1c(C(=O)NN2CCCCC2)nn(-c2ccccc2)c1-n1cccc1`, the Ki is over 3.94 µM in test [1] and over 2.82 µM in test [3]. Moreover, the IC50 result in test [1] (hek293) was “Not Active”; in test [3], over 5 µM.
Regarding `Cc1c(C(=O)NN2CCOCC2)nn(-c2ccc(F)cc2F)c1-n1cccc1`, the values for the Ki in test [1] and in test [3] were over 3.94 µM and over 2.82 µM, respectively. For the same molecule, the IC50 in test [1] (read-out: IC50) and in test [3] was over 5 µM in each case.
For the molecule `Cc1c(C(=O)NN2CCCCC2)nn(-c2ccc(Cl)cc2Cl)c1-n1cccc1`, the Ratio Ki in test [2] came to 0.94. The Ki in test [1] is 1.73 µM; in test [3] it was 1.85 µM. For the same molecule, the IC50 in test [1] (read-out: IC50) came to 0.2 µM; in test [3] it was 3.3 µM.
For `Cc1c(C(=O)NCc2ccc(Cl)c(Cl)c2)nn(-c2ccc(Cl)c(Cl)c2)c1-n1cccc1`, in test [1], the Ki amounted to 0.15 µM. Further, the IC50 in test [1] (read-out: IC50) was found to be 0.19 µM.
Take `Cc1c(C(=O)NN2CCCCC2)nn(-c2ccc(Cl)c(Cl)c2)c1-n1c(C)ccc1C`: the Ki in test [1] was 0.029 µM. Further, the IC50 in test [1] (read-out: IC50) amounted to 0.037 µM.
For `Cc1c(C(=O)NN2CCCCC2)nn(-c2c(Cl)cc(Cl)cc2Cl)c1-n1cccc1`, in test [2], the Ratio Ki is over 2.19. The Ki in test [1] was over 3.94 µM; in test [3] it was 1.8 µM. The IC50 in test [1] (read-out: IC50) was over 5 µM; in test [3] it was 3.2 µM.
On to `N#Cc1c(C(=O)NN2CCCCC2)nn(-c2ccc(Cl)cc2)c1-n1cccc1`, for which the Ratio Ki in test [2] was over 1.4. The Ki was over 3.94 µM in test [1] and 2.82 µM in test [3]. The molecule further registered a half-inhibitory concentration (IC50) in test [3] of 5 µM.
Regarding `Cc1c(C(=O)NCC2CCCCC2)nn(-c2ccc(Cl)cc2)c1-n1cccc1`, in test [2], the Ratio Ki came to 3.55. In addition, the Ki in test [1] came out at 0.39 µM; in test [3] it was 0.11 µM. Also, the values for the IC50 in test [1] (read-out: IC50) and in test [3] were 0.5 µM and 0.2 µM, respectively.
With `N#Cc1c(C(=O)NN2CCCCC2)nn(-c2ccccc2)c1-n1cccc1`, in test [1], the Ki was over 3.94 µM. Also, in test [3], the IC50 is over 5 µM and the Ki is over 2.82 µM.
With `Cc1c(C(=O)NN2CCCCC2)nn(-c2ccc(Cl)cc2Cl)c1-n1c(C)ccc1C`, in test [2], the Ratio Ki was 25.8. In addition, the Ki in test [1] was determined as 0.98 µM; in test [3] it was 0.038 µM. The IC50 is 1.24 µM in test [1] (read-out: IC50) and 0.067 µM in test [3].
For the molecule `Cc1nn(-c2ccc(Cl)cc2)c(-n2cccc2)c1C(=O)NCc1ccc(Cl)c(Cl)c1`, in test [1], the Ki was over 3.94 µM.
For the molecule `Cc1c(C(=O)NCc2ccc(Cl)c(Cl)c2)nn(-c2ccc(Cl)cc2Cl)c1-n1c(C)ccc1C`, the Ratio Ki in test [2] turned out to be 141. The 50% effective concentration (EC50) in test [4] was found to be 0.025 µM. The Ki was 3.94 µM in test [1] and 0.028 µM in test [3]. In addition, the values for the IC50 in test [1] (read-out: IC50) and in test [3] were 5 µM and 0.05 µM, respectively. The outcome in test [5] was inactive.
Take `Cc1c(C(=O)NCc2ccc(Cl)c(Cl)c2)nn(-c2ccc(Cl)cc2Cl)c1-n1cccc1`: the inhibition constant Ki in test [1] amounted to 0.51 µM. Further, the IC50 in test [1] (read-out: IC50) stood at 0.65 µM.
Turning to `Cc1c(C(=O)NC2CCCCC2)nn(-c2ccc(Cl)cc2Cl)c1-n1cccc1`, in test [2], the Ratio Ki stood at 1.14. Further, the Ki in test [1] worked out at 0.064 µM; in test [3] it was 0.056 µM. In addition, the IC50 turned out to be 0.081 µM in test [1] (read-out: IC50) and 0.1 µM in test [3].
For the molecule `Cc1c(C(=O)NN2CCCCC2)nn(-c2c(Cl)cc(Cl)cc2Cl)c1-n1c(C)ccc1C`, in test [2], the Ratio Ki was over 35.8. Further, the results for the Ki in test [1] and in test [3] were over 3.94 µM and 0.11 µM, respectively. For the same molecule, the IC50 was over 5 µM in test [1] (read-out: IC50) and 0.2 µM in test [3].
In the case of `O=C(NN1CCCCC1)c1cc(-n2cccc2)n(-c2ccc(Cl)cc2)n1`, the Ki in test [1] was over 3.94 µM.
As to `Cc1c(C(=O)NC2CCCCC2)nn(-c2ccc(Cl)c(Cl)c2)c1-n1c(C)ccc1C`, in test [2], the Ratio Ki turned out to be 0.093. Besides, the Ki in test [1] worked out at 0.0013 µM; in test [3], 0.014 µM. In addition, the IC50 in test [1] (read-out: IC50) was 0.0017 µM; in test [3] it was 0.025 µM.
As to `O=C(NN1CCCCC1)c1cc(-n2cccc2)n(-c2ccccc2)n1`, the figures for the Ki in test [1] and in test [3] were over 3.94 µM and over 2.82 µM, respectively. This molecule also displayed an IC50 in test [3] of over 5 µM.
As for `Cc1c(C(=O)NCc2ccc(Cl)c(Cl)c2)nn(-c2ccc(F)cc2F)c1-n1c(C)ccc1C`, the Ratio Ki in test [2] was over 113. Besides, the EC50 in test [4] is over 0.06 µM. Further, the inhibition constant (Ki) in test [1] is over 3.94 µM; in test [3] it was 0.035 µM. Moreover, the figures for the IC50 in test [1] (read-out: IC50) and in test [3] were over 5 µM and 0.062 µM, respectively.
With `Cc1c(C(=O)NN2CCCCC2)nn(-c2ccc(F)cc2F)c1-n1cccc1`, the Ki in test [1] stood at 2.4 µM. For the same molecule, the 50% inhibitory concentration (IC50) in test [1] (read-out: IC50) is 3 µM.
Turning to `Cc1c(C(=O)NC2CCCCC2)nn(-c2ccc(Cl)c(Cl)c2)c1-n1cccc1`, the result in test [6] was Active. In addition, in test [2], the Ratio Ki amounted to 0.3. Also, the EC50 in test [4] stood at 0.001 µM. For the same molecule, the results for the Ki in test [1] and in test [3] were 0.0017 µM and 0.0056 µM, respectively. Also, the IC50 was determined as 0.0022 µM in test [1] (read-out: IC50) and 0.01 µM in test [3]. Also, the result in test [5] was inactive.
With `Cc1c(C(=O)NCc2ccc(Cl)c(Cl)c2)nn(-c2ccc(Cl)c(Cl)c2)c1-n1c(C)ccc1C`, the Ratio Ki in test [2] was determined as 4.89. The Ki in test [1] stood at 1.37 µM; in test [3], 0.28 µM. In addition, the IC50 in test [1] (read-out: IC50) is 1.74 µM; in test [3], 0.5 µM.
As for `Cc1c(C(=O)NN2CCCCC2)nn(-c2ccc(Cl)cc2)c1-n1cccc1`, the Ratio Ki in test [2] is 19.8. For the same molecule, the Ki came out at 2.18 µM in test [1] and 0.11 µM in test [3]. In addition, the IC50 in test [1] (read-out: IC50) was found to be 2.77 µM; in test [3], 0.2 µM.
`Cc1nn(-c2ccc(Cl)cc2)c(-n2cccc2)c1C(=O)NN1CCCCC1`: the Ki is over 3.94 µM in test [1] and over 2.82 µM in test [3]. This molecule also registered an IC50 in test [3] of over 5 µM.
In the case of `Cc1c(C(=O)NN2CCCCC2)nn(-c2ccc(F)cc2F)c1-n1c(C)ccc1C`, the Ki in test [1] was over 3.94 µM. The IC50 in test [1] (read-out: IC50) was over 5 µM.
Turning to `O=C(NC1CCCCC1)c1cc(-n2cccc2)n(-c2ccc(Cl)cc2)n1`, in test [2], the Ratio Ki was determined as 6.25. Besides, the Ki in test [1] is 1.75 µM; in test [3], 0.28 µM. The IC50 in test [1] (read-out: IC50) is 2.22 µM; in test [3], 0.5 µM.
